Measurements as given in ChEMBL document CHEMBL4020842, “Discovery of N1-(4-((7-Cyclopentyl-6-(dimethylcarbamoyl)-7 H-pyrrolo[2,3- d]pyrimidin-2-yl)amino)phenyl)- N8-hydroxyoctanediamide as a Novel Inhibitor Targeting Cyclin-dependent Kinase 4/9 (CDK4/9) and Histone Deacetlyase1 (HDAC1) against Malignant Cancer” (J Med Chem, 2018).
Active and inactive are the calls of the source. The calls are words filed in the database; no cut-off is given here.

Experiments:
[1] = biological target: Aurora kinase B/Inner centromere protein (Homo sapiens, UniProt Q96GD4); assay: Inhibition of recombinant human full length C-terminal His6-tagged Aurora B//N-terminal GST-tagged INCENP (821-end residues) expressed in baculovirus infected sf21 cells using AKRRRLSSLRA substrate in presence of [gamma33P]ATP after 10 mins by scintillation counting method
HepG2 [2] = assay: Induction of apoptosis in human HepG2 cells assessed as live cells at 10 uM after 48 hrs by annexin V-FITC/propidium iodide staining based flow cytometry (reference value: 96.7%); assay type: functional
A549 [3] = assay: Induction of apoptosis in human A549 cells assessed as late apoptotic cells at 1 uM after 48 hrs by annexin V-FITC/propidium iodide staining based flow cytometry (reference value: 0.88%); assay type: functional
NCI-H460 [4] = assay: Induction of apoptosis in human NCI-H460 cells assessed as live cells at 5 uM after 48 hrs by annexin V-FITC/propidium iodide staining based flow cytometry (reference value: 97.3%); assay type: functional
NCI-H460 [5] = assay: Induction of apoptosis in human NCI-H460 cells assessed as late apoptotic cells at 1 uM after 48 hrs by annexin V-FITC/propidium iodide staining based flow cytometry (reference value: 1.29%); assay type: functional
T47D [6] = assay: Induction of apoptosis in human T47D cells assessed as late apoptotic cells at 10 uM after 48 hrs by annexin V-FITC/propidium iodide staining based flow cytometry (reference value: 6.16%); assay type: functional
MDA-MB-231 [7] = assay: Induction of apoptosis in human MDA-MB-231 cells assessed as early apoptotic cells at 1 uM after 48 hrs by annexin V-FITC/propidium iodide staining based flow cytometry (reference value: 0.4%); assay type: functional
T47D [8] = assay: Induction of apoptosis in human T47D cells after 48 hrs by Hoechst 33342 staining based assay; assay type: functional, cell-based
Method in brief: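 T47D cultures were incubated with test agent for 48h, then stained with Hoechst 33342. Apoptotic bodies were examined by imaging and compared with untreated cells.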

Hep 3B2 [9] = assay: Cell cycle arrest in human Hep3B cells assessed as decrease in S-phase at 625 nM after 24 hrs by propidium iodide staining based flow cytometry; assay type: functional
Method in brief: (§1)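 Cells were exposed for 24 h to a range of concentrations (625 nM, 2.5 and 10 µM), with DMSO vehicle as control. They were then stained with propidium iodide and analysed by flow cytometry to obtain the percentages of cells in G0/G1, S and G2 phases.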

MDA-MB-231 [10] = assay: Cell cycle arrest in human MDA-MB-231 cells assessed as decrease in S-phase at 625 nM after 24 hrs by propidium iodide staining based flow cytometry; assay type: functional; method in brief: as §1
[11] = biological target: CDK2/Cyclin A2 (Homo sapiens) (UniProt P24941+P20248); assay: Inhibition of recombinant human full length C-terminal 6His-tagged CDK2/N-terminal GST-tagged Cyclin-A co-expressed in baculovirus infected sf21 cells at 1 uM relative to control
HepG2 [12] = assay: Cell cycle arrest in human HepG2 cells assessed as decrease in S-phase at 625 nM after 24 hrs by propidium iodide staining based flow cytometry; assay type: functional; method in brief: as §1
CDK9/cyclin T1 = CDK9/cyclin T1 (Homo sapiens, UniProt P50750); assay: Inhibition of recombinant human full length C-terminal 6His-tagged CDK9/Cyclin-T1 co-expressed in baculovirus infected sf21 cells using PDKtide substrate in presence of [gamma33P]ATP after 10 mins by scintillation counting method
Hep 3B2 [13] = assay: Cytotoxicity against human Hep3B cells assessed as reduction in cell viability after 72 hrs by CCK8 assay
HepG2 [14] = assay: Induction of apoptosis in human HepG2 cells assessed as late apoptotic cells at 5 uM after 48 hrs by annexin V-FITC/propidium iodide staining based flow cytometry (reference value: 0.64%); assay type: functional
Hep 3B2 [15] = assay: Induction of apoptosis in human Hep3B cells assessed as early apoptotic cells at 10 uM after 48 hrs by annexin V-FITC/propidium iodide staining based flow cytometry (reference value: 1.91%); assay type: functional
Hep 3B2 [16] = assay: Induction of apoptosis in human Hep3B cells assessed as late apoptotic cells at 1 uM after 48 hrs by annexin V-FITC/propidium iodide staining based flow cytometry (reference value: 5.25%); assay type: functional
HepG2 [17] = assay: Downregulation of CDK4 protein expression in human HepG2 cells after 48 hrs by Western blot method; assay type: functional, cell-based
NCI-H460 [18] = assay: Downregulation of Cyclin-D1 protein expression in human NCI-H460 cells after 48 hrs by Western blot method; assay type: functional, cell-based
Method in brief: (§2)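 Treated cells were lysed and CDK4 and cyclin D1 protein levels were assessed by Western blot.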

A549 [19] = assay: Downregulation of Cyclin-D1 protein expression in human A549 cells after 48 hrs by Western blot method; assay type: functional, cell-based; method in brief: as §2
CDK4/CDK9 (Homo sapiens) = CDK4/CDK9 (Homo sapiens) (UniProt P11802+P50750); assay: Inhibition of CDK4/CDK9 in human HepG2 cells assessed as reduction in Rb phosphorylation at Ser807/811 residues at 1 uM after 48 hrs by Western blot method; assay type: cell-based
MDA-MB-231 [20] = assay: Induction of apoptosis in human MDA-MB-231 cells assessed as caspase-3 cleavage after 48 hrs by Western blot method; assay type: functional, cell-based
Method in brief: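 Cells were treated with or without test agent, alongside a control, for 48h. They were then lysed and analysed by Western blot for Bcl-2 protein and cleaved caspase 3.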

HepG2 [21] = assay: Induction of apoptosis in human HepG2 cells assessed as caspase-3 cleavage after 48 hrs by Western blot method; assay type: functional, cell-based
Method in brief: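 Cells were treated with or without compound and control for 48 h, then lysed. Bcl-2 and cleaved caspase 3 were assessed by Western blot.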

Histone deacetylase 1 [22] = biological target: T1, Histone deacetylase 1 (Homo sapiens, UniProt Q13547); assay: Inhibition of HDAC1 in human A549 cells assessed as increase in p53 phosphorylation at Ser15 residue at 1 to 5 uM after 48 hrs by Western blot method; assay type: cell-based
Histone deacetylase 1 [23] = biological target: T1, Histone deacetylase 1; assay: Inhibition of HDAC1 in human HepG2 cells assessed as increase in p53 phosphorylation at Ser15 residue at 1 to 5 uM after 48 hrs by Western blot method; assay type: cell-based
[24] = AUC (0 to infinity) in Sprague-Dawley rat at 20 mg/kg, ip administered as single dose by HPLC analysis; assay type: ADME, organism-based; parameters: dose 20 mg/kg, time infinity, route intraperitoneal; conditions: in vivo
[25] = MRT (0 to infinity) in Sprague-Dawley rat at 20 mg/kg, ip administered as single dose by HPLC analysis; assay type: ADME, organism-based; conditions: in vivo
[26] = Cmax in Sprague-Dawley rat at 20 mg/kg, po administered as single dose by HPLC analysis; assay type: ADME, organism-based; parameters: dose 20 mg/kg, route oral; conditions: in vivo
Rattus norvegicus = assay: Apparent volume of distribution at steady state in Sprague-Dawley rat at 20 mg/kg, po administered as single dose by HPLC analysis; assay type: ADME, organism-based; conditions: in vivo
4T1 [27] = assay: Antitumor activity against mouse Fluc-labeled 4T1 cells implanted in Balb/c mouse assessed as tumor growth inhibition administered ip daily for 18 days measured after 8 to 25 days by bioluminescence assay; assay type: functional, organism-based
Method in brief: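 Luciferase (Fluc) reporter introduced into 4T1 cells by lentiviral transduction. Cells implanted orthotopically into mammary fat pads of female BALB/c mice aged 6–8 weeks. Once tumours averaged 100 mm3, dosing was daily by IP injection. Bioluminescence imaging was done at days 8 and 25 to reflect viable tumour cell number. Tumour weight was recorded at study end.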

4T1 [28] = assay: Antitumor activity against mouse Fluc-labeled 4T1 cells implanted in Balb/c mouse assessed as tumor growth inhibition at 130 mg/kg, ip administered daily for 18 days measured after 8 to 25 days by bioluminescence assay relative to control; assay type: functional; conditions: 4T1, ip, read-out: TGI

T1 sequence (Q13547 whole entry): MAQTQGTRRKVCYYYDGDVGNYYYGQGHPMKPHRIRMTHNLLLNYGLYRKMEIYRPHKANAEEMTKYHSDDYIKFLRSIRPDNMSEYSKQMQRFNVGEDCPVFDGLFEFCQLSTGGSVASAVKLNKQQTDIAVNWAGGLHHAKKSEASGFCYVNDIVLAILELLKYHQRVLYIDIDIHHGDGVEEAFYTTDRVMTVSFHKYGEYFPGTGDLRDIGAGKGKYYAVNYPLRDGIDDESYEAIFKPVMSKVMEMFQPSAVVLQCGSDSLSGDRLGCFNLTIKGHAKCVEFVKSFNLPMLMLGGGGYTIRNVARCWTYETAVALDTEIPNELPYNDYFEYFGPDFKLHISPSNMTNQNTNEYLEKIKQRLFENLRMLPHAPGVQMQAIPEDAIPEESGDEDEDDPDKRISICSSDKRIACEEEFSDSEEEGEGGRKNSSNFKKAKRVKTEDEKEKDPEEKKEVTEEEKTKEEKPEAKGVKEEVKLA
CDK4/CDK9 (Homo sapiens), sequence (P11802 whole entry, looked up): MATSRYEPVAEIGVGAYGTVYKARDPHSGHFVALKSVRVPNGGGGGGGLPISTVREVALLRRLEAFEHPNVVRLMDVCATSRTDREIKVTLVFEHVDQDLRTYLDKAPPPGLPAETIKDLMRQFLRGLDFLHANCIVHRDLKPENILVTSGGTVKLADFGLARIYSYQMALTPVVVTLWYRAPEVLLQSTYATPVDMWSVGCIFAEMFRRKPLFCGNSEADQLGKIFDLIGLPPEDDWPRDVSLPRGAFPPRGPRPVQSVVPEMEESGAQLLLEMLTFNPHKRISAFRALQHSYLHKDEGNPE
CDK4/CDK9 (Homo sapiens), sequence (P50750 whole entry, looked up): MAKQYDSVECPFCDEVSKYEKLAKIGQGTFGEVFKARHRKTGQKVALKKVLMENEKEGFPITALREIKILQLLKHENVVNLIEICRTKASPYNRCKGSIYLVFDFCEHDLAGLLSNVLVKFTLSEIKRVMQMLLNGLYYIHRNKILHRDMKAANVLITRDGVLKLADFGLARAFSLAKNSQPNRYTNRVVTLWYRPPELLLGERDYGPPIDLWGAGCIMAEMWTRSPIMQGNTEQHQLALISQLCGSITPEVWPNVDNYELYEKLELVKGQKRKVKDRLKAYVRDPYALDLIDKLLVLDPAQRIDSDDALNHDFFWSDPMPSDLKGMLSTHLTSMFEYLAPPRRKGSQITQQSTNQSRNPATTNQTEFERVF
Aurora kinase B/Inner centromere protein, sequence (Q96GD4 whole entry): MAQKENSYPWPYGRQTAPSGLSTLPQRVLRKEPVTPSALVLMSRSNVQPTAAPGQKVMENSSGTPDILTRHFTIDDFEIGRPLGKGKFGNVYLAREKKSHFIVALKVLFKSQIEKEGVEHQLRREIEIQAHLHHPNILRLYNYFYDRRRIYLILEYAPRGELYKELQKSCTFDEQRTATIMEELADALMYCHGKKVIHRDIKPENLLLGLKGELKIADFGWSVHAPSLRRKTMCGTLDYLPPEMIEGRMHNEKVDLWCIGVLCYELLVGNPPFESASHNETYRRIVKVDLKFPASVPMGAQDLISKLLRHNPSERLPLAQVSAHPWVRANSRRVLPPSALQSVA
Aurora kinase B/Inner centromere protein, sequence (Q9NQS7 whole entry, further chain): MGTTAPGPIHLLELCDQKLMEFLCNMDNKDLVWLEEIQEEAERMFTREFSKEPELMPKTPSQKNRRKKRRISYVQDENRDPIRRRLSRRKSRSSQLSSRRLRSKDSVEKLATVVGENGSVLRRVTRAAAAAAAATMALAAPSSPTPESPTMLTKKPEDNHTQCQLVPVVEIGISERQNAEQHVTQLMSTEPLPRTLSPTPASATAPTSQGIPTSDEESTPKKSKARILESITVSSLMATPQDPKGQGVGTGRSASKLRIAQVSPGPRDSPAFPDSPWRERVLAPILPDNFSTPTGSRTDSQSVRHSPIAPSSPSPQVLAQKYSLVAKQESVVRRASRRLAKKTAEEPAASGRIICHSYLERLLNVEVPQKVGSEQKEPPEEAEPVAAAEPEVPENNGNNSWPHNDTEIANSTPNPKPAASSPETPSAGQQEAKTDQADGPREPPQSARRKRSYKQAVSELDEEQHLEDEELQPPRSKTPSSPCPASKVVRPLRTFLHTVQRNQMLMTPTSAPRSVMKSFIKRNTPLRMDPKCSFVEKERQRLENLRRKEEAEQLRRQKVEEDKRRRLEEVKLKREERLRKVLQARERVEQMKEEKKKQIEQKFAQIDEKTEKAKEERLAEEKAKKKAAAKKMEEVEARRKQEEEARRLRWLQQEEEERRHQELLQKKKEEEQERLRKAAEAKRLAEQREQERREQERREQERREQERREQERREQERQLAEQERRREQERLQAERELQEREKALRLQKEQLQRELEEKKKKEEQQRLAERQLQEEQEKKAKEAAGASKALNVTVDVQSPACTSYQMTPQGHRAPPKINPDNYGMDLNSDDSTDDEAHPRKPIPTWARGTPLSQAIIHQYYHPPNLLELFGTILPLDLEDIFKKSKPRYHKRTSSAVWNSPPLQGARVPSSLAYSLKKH
CDK9/cyclin T1, sequence (O60563 whole entry): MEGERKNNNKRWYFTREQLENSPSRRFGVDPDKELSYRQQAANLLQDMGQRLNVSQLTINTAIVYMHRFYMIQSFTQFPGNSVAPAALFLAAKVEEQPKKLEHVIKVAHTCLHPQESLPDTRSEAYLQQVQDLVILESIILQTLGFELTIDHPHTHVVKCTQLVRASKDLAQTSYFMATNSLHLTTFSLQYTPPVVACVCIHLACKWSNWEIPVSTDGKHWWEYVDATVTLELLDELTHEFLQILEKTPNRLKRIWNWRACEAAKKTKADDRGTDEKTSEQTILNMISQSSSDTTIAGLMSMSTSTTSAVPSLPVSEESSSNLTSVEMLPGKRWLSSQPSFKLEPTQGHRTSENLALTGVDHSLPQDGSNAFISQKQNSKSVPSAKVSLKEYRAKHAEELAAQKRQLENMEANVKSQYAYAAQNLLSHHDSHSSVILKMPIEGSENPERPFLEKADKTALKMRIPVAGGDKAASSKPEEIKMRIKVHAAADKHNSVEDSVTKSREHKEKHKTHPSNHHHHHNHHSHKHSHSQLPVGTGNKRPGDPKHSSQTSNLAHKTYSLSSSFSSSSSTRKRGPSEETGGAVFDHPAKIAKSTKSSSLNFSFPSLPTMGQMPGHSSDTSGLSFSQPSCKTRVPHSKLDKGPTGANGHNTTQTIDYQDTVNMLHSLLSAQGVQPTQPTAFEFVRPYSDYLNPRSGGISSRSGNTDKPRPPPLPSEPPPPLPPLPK
CDK9/cyclin T1, sequence (P50750 whole entry): as the sequence (P50750 whole entry, looked up) above

IC50 [1]: 19 nM
inhibition [11]: 71%
IC50 (CDK9/cyclin T1): 9 nM
inhibition (CDK4/CDK9 (Homo sapiens)): Active
inhibition (Histone deacetylase 1 [22]): Active
inhibition (Histone deacetylase 1 [23]): Active
AUC(0-inf) [24]: 2130 ng·h/mL
MRT inf [25]: 13.8 h
Cmax [26]: 137 ng/mL
Vdss(app) (Rattus norvegicus): 431.52 L/kg
Compound: CN(C)C(=O)c1cc2cnc(Nc3ccc(NC(=O)CCCCCCC(=O)NO)cc3)nc2n1C1CCCC1
Activity (HepG2 [2]): 73.3%
Activity (A549 [3]): 1.93%
Activity (NCI-H460 [4]): 88.9%
Activity (NCI-H460 [5]): 1.48%
Activity (T47D [6]): 17.1%
Activity (MDA-MB-231 [7]): 0.78%
Activity (T47D [8]): Active
Activity (Hep 3B2 [9]): Active
Activity (MDA-MB-231 [10]): Active
Activity (HepG2 [12]): Active
IC50 (Hep 3B2 [13]): 1240 nM
Activity (HepG2 [14]): 11.1%
Activity (Hep 3B2 [15]): 8.15%
Activity (Hep 3B2 [16]): 7.09%
Activity (HepG2 [17]): Dose-dependent effect
Activity (NCI-H460 [18]): Dose-dependent effect
Activity (A549 [19]): Dose-dependent effect
Activity (MDA-MB-231 [20]): Active
Activity (HepG2 [21]): Active
TGI (4T1 [27]): Dose-dependent effect
inhibition in vivo at 130 mg/kg (4T1 [28]): 84.8%
